High-throughput results: PubChem BioAssay, several laboratories
The list is not random: actives were taken first. Their share in the collection is about 0.78%.
S1P1 ag-PAM: activates or potentiates agonism at human S1P1 receptor. P21453. activation, % at 9.5 µM. S1P1 CRE-bla cells, forskolin, beta-lactamase FRET, potentiator mode; S1P1 agonist co-added at EC20, 2 nM; 100% = saturating reference agonist, 0% = basal. 0.57% of 56,000 active;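 active means activation above a cutoff set at the mean activation of all tested compounds plus 3 SD, cut at about 54% in these data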;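 further: forskolin at 4 µM as EC80 and the EC20 agonist is SEW2871; 100% = SEW2871 at its EC100 plus forskolin at EC80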
mHtt clearance: mutant huntingtin protein clearance; HeLa Exon1htt(103Q)mCFP, aggregate imaging; zero = plate's median compound well; inhibition, % at 1.5 µM; 0.42% of 47,000 active;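 active means inhibition of aggregate fluorescence above about 70%, also judged a hit by eye on the cell image, limit read from the data, passing the limit was not always enough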;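 further: cells exposed to compound for three days before fixation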
MMP-13 inhibitor: blocks human MMP13 activity; MMP-13 fTHP FRET cleavage, Mca fluorescence; P45452; 0.07% of 65,000 active; inhibition, % at 4 µM;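 active means inhibition above the mean of compound-free control plate wells plus 3 SD, cut at about 14% in these data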;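 further: 0% = DMSO wells and 100% = wells with reference MMP-13 inhibitor after basal subtraction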
S1P3 ag: agonists of human S1P3 receptor | S1P3 NFAT-BLA reporter cells, agonism, FRET ratio; relative to 1 µM S1P, basal subtracted | AID 373 | activation, % at 4.5 µM | 0.1% of 60,000 active | Q99500;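 active means activation above the screen-wide mean plus 3 SD, cut at about 4.5% in these data, passing the limit was not always enough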
Target sequence (Q99500 whole entry, looked up): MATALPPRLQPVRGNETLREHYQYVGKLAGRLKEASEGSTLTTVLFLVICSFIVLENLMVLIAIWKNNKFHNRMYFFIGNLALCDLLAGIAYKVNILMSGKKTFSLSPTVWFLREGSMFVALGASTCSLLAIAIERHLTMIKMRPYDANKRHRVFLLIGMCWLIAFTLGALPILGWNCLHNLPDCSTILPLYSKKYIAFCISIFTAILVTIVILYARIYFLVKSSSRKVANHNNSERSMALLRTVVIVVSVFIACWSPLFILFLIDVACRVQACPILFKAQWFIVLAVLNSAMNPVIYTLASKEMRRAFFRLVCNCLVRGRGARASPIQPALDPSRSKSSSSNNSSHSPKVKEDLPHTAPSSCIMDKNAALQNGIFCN
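Material: Human S1P3 NFAT-BLA reporter CHO cells | Incubation: Overnight plating, 4 h compound 37 °C, 2 h substrate RT | Signal: FRET β-lactamase substrate fluorescence, excitation 405 nm, 460/535 nm emission ratio, background-subtracted | Compound: 4.5 µM final, single dose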
Numbers without * were called inactive.

CC(C)(C)C(=O)NC1CCN(C(=O)N2CCCC2)CC1 was read as S1P1 ag-PAM -19, mHtt clearance 99*, MMP-13 inhibitor 3 and S1P3 ag 0.
CN(CC(=O)Nc1ccc(Cl)cc1)CC(=O)Nc1cc(Cl)ccc1C#N was read as S1P1 ag-PAM 17, MMP-13 inhibitor 3 and S1P3 ag 0.
Screening CCN1C(=S)SC(=O)C1=C1C=C(C)N(CCO)C(C)=C1 returned MMP-13 inhibitor 13.
Screening O=C(CSc1nnc(-c2ccc(O)cc2)o1)N1CCOCC1 returned S1P1 ag-PAM -4, MMP-13 inhibitor 5 and S1P3 ag 0.
`CCOC(=O)c1ccc2nc(NC(=O)c3cccs3)sc2c1` gave mHtt clearance 44 and MMP-13 inhibitor -17.
Screening Cn1c(-c2c(N)n(C3CCCC3)c3nc4ccccc4nc23)nc2ccccc21 returned S1P1 ag-PAM 71*, MMP-13 inhibitor -8 and S1P3 ag -2.
Screening Nc1c(C(=O)NCCN2CCOCC2)c2nc3ccccc3nc2n1CCc1ccccc1 returned S1P1 ag-PAM -97, mHtt clearance -58, MMP-13 inhibitor -130 and S1P3 ag 7.9*.
For O=C(Nc1nnc(-c2ccco2)s1)c1ccccc1 the results were S1P1 ag-PAM -12, MMP-13 inhibitor -11 and S1P3 ag -1.
Screening Cc1sc(/N=C/c2ccccc2O)c(C#N)c1C returned mHtt clearance -27.
Screening CCC(C)c1ccc2oc(-c3ccc(NC(=O)Cn4cnc5c(=O)n(C)c(=O)n(C)c54)cc3)nc2c1 (stereo not drawn) returned S1P1 ag-PAM 111*, MMP-13 inhibitor -100 and S1P3 ag 0.
O=C(CSc1nnc(-c2c[nH]c3ccccc23)o1)N(Cc1ccccc1)c1ccc(F)cc1 was read as S1P1 ag-PAM 107*, mHtt clearance 53, MMP-13 inhibitor -1 and S1P3 ag 5.
For COC(=O)c1cc(COc2ccc3oc(C)c(C(=O)OC(C)C)c3c2)c(C)o1 the results were mHtt clearance -51.
`COc1ccc(S(=O)(=O)N2CCC(C(=O)NCC3CCCO3)CC2)cc1` (stereo not drawn) gave mHtt clearance -1.
CCCc1nc(SCC(=O)Nc2cc(C)on2)c2ccccc2n1 was read as S1P1 ag-PAM 9, MMP-13 inhibitor 0 and S1P3 ag 0.
CC(=O)c1cccc(NC(=S)NC(=O)CC(C)(C)C)c1 was read as mHtt clearance -8.
`CCC(Cc1ccccc1)NC(=O)CSc1ccsc1[N+](=O)[O-]` (stereo not drawn) gave mHtt clearance -19.
`COc1ccc(-c2cn3c(C)c(C(=O)N4CCCc5ccccc54)sc3n2)cc1` gave S1P1 ag-PAM 70*, MMP-13 inhibitor 0 and S1P3 ag -2.
`COc1ccc(-c2nnc(-c3cccnc3)o2)cc1OC` gave S1P1 ag-PAM -37, MMP-13 inhibitor -2 and S1P3 ag -2.
`O=C(Cc1ccccc1)Nc1ccc(N2CCN(Cc3ccccc3F)CC2)cc1` gave mHtt clearance -24.
Screening c1csc(CCNc2ncnc3sc4c(c23)CCC4)c1 returned S1P1 ag-PAM 153*, MMP-13 inhibitor -3 and S1P3 ag -2.
CC(C)C(=O)Nc1ncc2c(n1)CC(c1cccs1)CC2=O (stereo not drawn) was read as mHtt clearance -30.
Screening O=C(Nc1ccccc1)N1CCCc2ccccc21 returned mHtt clearance 83*.
O=C(N/N=C1\CCCc2ccccc21)c1ccc([N+](=O)[O-])cc1Cl was read as mHtt clearance 12.
For CCCN(C(=O)c1cccs1)c1nnc(-c2ccncc2)s1 the results were S1P1 ag-PAM 101*, MMP-13 inhibitor -9 and S1P3 ag -1.
For CCCCN(C(=O)Cc1cccs1)c1nnc(-c2cccnc2)s1 the results were mHtt clearance -45.
COc1ccc(-c2cn3c(C)c(C(=O)N4CCN(c5ccccc5F)CC4)sc3n2)cc1 was read as S1P1 ag-PAM 10, MMP-13 inhibitor -7 and S1P3 ag -1.
For Cc1cc(C=O)c(C)n1-c1ccc(N2CCCC2)c([N+](=O)[O-])c1 the results were mHtt clearance -6.
Screening CCOc1cc(S(=O)(=O)NCCc2cccc(C)c2)c(OCC)cc1-n1cnnn1 returned S1P1 ag-PAM -13, mHtt clearance 42, MMP-13 inhibitor -62 and S1P3 ag 0.
O=C(CCC(=O)c1ccc[nH]1)c1ccc(Cl)cc1 was read as S1P1 ag-PAM 7, mHtt clearance 75*, MMP-13 inhibitor -7 and S1P3 ag 0.
`Cc1nc(CCNC(=O)COc2ccccc2)cs1` gave S1P1 ag-PAM -18, mHtt clearance 74*, MMP-13 inhibitor -1 and S1P3 ag 0.
Screening Cc1ccc2c(c1)[nH]c1c(N3CCN(Cc4ccccc4)CC3)ncnc12 returned S1P1 ag-PAM 133*, mHtt clearance 4, MMP-13 inhibitor -20 and S1P3 ag -2.
For COc1ccc(NC(=O)/C(Cl)=C(/Cl)S(=O)(=O)Cc2ccc(C)cc2)cn1 the results were mHtt clearance 19.
For O=C(Nc1ncccc1Cl)C1COc2ccccc2O1 (stereo not drawn) the results were mHtt clearance -370.
`O=C(NCc1nc2ccccc2[nH]1)c1ccco1` gave S1P1 ag-PAM 10, MMP-13 inhibitor 3 and S1P3 ag -1.
For COC(=O)C1=C(O)C(C(=O)OC)C(c2ccc(C)cc2)C(C#N)(C#N)C1c1ccc(C)cc1 (stereo not drawn) the results were mHtt clearance -2.
Screening CCn1c(=S)[nH]c2nc3c(cc2c1=O)CCCC3 returned mHtt clearance 71*.
`COc1ccc(CN(C(=O)c2ccc(-c3ccccc3)[nH]2)C(C(=O)NCC2CCCO2)c2ccc(C)o2)cc1` (stereo not drawn) gave mHtt clearance -29.
For CCCCC(=O)C1=C(N2CCCC2)CC(C)(C)CC1=O the results were mHtt clearance 72*.
Screening CN(Cc1cnn(C)c1)C(=O)C1CCCCC1C(=O)O (stereo not drawn) returned mHtt clearance -61.
`Cc1cc(NC(=O)CSc2nc(CCC3CCCC3)nc3ccccc23)no1` gave S1P1 ag-PAM 9, mHtt clearance 84*, MMP-13 inhibitor 0 and S1P3 ag 1.
`CCN=c1scc(-c2ccc3c(c2)NC(=O)CO3)n1N=C1CCCC1` gave S1P1 ag-PAM 64*, MMP-13 inhibitor 5 and S1P3 ag -1.
Screening c1ccc(CCCNc2ncnc3nc[nH]c23)cc1 returned S1P1 ag-PAM 3, MMP-13 inhibitor 4 and S1P3 ag -1.
`CCN1C(=S)SC(=O)C1=C1C=C(C)N(CCOC)C(C)=C1` gave MMP-13 inhibitor 27*.
